The values that follow come from ChEMBL document CHEMBL2311279, “Discovery of a new series of [1,2,4]triazolo[4,3-a]quinoxalines as dual phosphodiesterase 2/phosphodiesterase 10 (PDE2/PDE10) inhibitors” (Bioorg Med Chem Lett, 2013).

The target of data set [1] is cGMP-dependent 3',5'-cyclic phosphodiesterase (Homo sapiens, UniProt O00408). Kind of data set: Inhibition of human recombinant PDE2A expressed in Sf9 cells by scintillation proximity assay. A general note: Scintillation proximity formats need no separation of bound from free tracer.
The nature of data set [2]: Selectivity ratio of IC50 for rat PDE10A to IC50 for human recombinant PDE2A. The method, boiled down: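 Inhibition of rat PDE10A and human PDE2A enzymes measured in vitro. IC50 values are mean ± SD of at least two experiments unless otherwise specified. The ratio is rat PDE10A IC50 divided by human PDE2A IC50.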
For data set [3], the target named is cGMP-inhibited 3',5'-cyclic phosphodiesterase 3B (Homo sapiens, UniProt Q13370). Kind of data set: Inhibition of human recombinant PDE3B expressed in Sf9 cells by scintillation proximity assay.
In data set [4] the target is cGMP-inhibited 3',5'-cyclic phosphodiesterase 3A (Homo sapiens, UniProt Q14432). In words: Inhibition of human recombinant PDE3A expressed in Sf9 cells by scintillation proximity assay.
The next data set concerns Striatum. Kind of data set: Drug uptake in Wistar rat striatum at 0.03 mg/kg, iv after 2 to 30 mins. The class given is ADME, organism-based. On the set-up: dose 0.03 mg/kg, route intravenous. The conditions noted are these: in vivo. The method, boiled down:
(§1)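 Male Wistar rats (180–200 g) received 0.03 mg/kg i.v. and were killed at 2, 5, 10 and 30 min, with 3 rats per time point. Brains were rapidly removed and dissected into striatum, hippocampus and whole cortex. Each region was homogenized by ultrasonic probe in 4 volumes of 75% acetonitrile and centrifuged, then drug was quantified by LC-MS.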

The subject of the next data set is Hippocampus. Kind of data set: Drug uptake in Wistar rat hippocampus at 0.03 mg/kg, iv after 2 to 30 mins. The class given is ADME, organism-based. On the set-up: dose 0.03 mg/kg, route intravenous. The conditions noted are these: in vivo. In outline: as §1
Data set [5] concerns the target cGMP-specific 3',5'-cyclic phosphodiesterase (Homo sapiens, UniProt O76074). Kind of data set: Inhibition of human recombinant PDE5A expressed in Sf9 cells by scintillation proximity assay.
Data set [6] is described as follows: Plasma concentration in Sprague-Dawley rat at 10 mg/kg, sc after 1 hr. On the set-up: dose 10 mg/kg, route subcutaneous. The format is ADME, organism-based. In outline: (§2)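 Male rats dosed once at 10 mg/kg, subcutaneously or orally. Vehicle was mostly 20% HP-b-CD at pH 4, with some dosing in 0.5% methocel suspension or H2O + tartaric acid. Brain (ng/g) and plasma (ng/mL) were sampled 1 h after dosing, and the brain/plasma ratio was derived from these. Values are geometric means of at least two runs ± SEM.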

Data set [7] is described as follows: Drug level in Sprague-Dawley rat brain at 10 mg/kg, sc after 1 hr. The format is ADME, organism-based. On the set-up: dose 10 mg/kg, route subcutaneous. The following applies: read-out: Drug uptake. The method, boiled down:
as §2

Data set [8] addresses Dual 3',5'-cyclic-AMP and -GMP phosphodiesterase 11A (Homo sapiens, UniProt Q9HCR9). In words: Inhibition of human recombinant PDE11A expressed in Sf9 cells by scintillation proximity assay.
In data set [9] the target is High affinity cGMP-specific 3',5'-cyclic phosphodiesterase 9A (Homo sapiens, UniProt O76083). In words: Inhibition of human recombinant PDE9A expressed in Sf9 cells by scintillation proximity assay.
The test system of a further data set is Cortex. In words: Drug uptake in Wistar rat cortex at 0.03 mg/kg, iv after 2 to 30 mins. The conditions noted are these: in vivo. The format is ADME, organism-based. On the set-up: dose 0.03 mg/kg, route intravenous. The method, boiled down:
as §1

In data set [10] the target is High affinity 3',5'-cyclic-AMP phosphodiesterase 7A (Homo sapiens, UniProt Q13946). In words: Inhibition of human recombinant PDE7A expressed in Sf9 cells by scintillation proximity assay.
Data set [11] concerns the target 3',5'-cyclic-AMP phosphodiesterase 4A (Homo sapiens, UniProt P27815). In words: Inhibition of human recombinant PDE4A expressed in Sf9 cells by scintillation proximity assay.
Data set [12] can be described thus: Ratio of drug level brain to plasma in Sprague-Dawley rat at 10 mg/kg, sc after 1 hr. The arrangement: dose 10 mg/kg, route subcutaneous. The class given is ADME, organism-based. The conditions noted are these: read-out: BPR. The method, boiled down:
as §2

The target in data set [13] is Dual specificity calcium/calmodulin-dependent 3',5'-cyclic nucleotide phosphodiesterase 1B (Homo sapiens, UniProt Q01064). In words: Inhibition of human recombinant PDE1B expressed in Sf9 cells by scintillation proximity assay.
For another data set, the target named is Phosphodiesterase 6. Kind of data set: Inhibition of human recombinant PDE6AB expressed in Sf9 cells by scintillation proximity assay.
Data set [14] is described as follows: Ratio of drug level brain to plasma in Wistar rat at 10 mg/kg, sc after 1 hr. The format is ADME, organism-based. On the set-up: dose 10 mg/kg, route subcutaneous. The conditions noted are these: read-out: BPR. The method, boiled down:
as §2

The nature of data set [15]: Plasma concentration in Wistar rat at 10 mg/kg, sc after 1 hr. The class given is ADME, organism-based. On the set-up: dose 10 mg/kg, route subcutaneous. The method, boiled down:
as §2

A short description of data set [16]: Drug level in Wistar rat brain at 10 mg/kg, sc after 1 hr. On the set-up: dose 10 mg/kg, route subcutaneous. The class given is ADME, organism-based. The conditions noted are these: read-out: Drug uptake. In outline:
as §2

Data set [17] can be described thus: Drug level in Sprague-Dawley rat brain at 10 mg/kg, po after 1 hr. The format is ADME, organism-based. The arrangement: dose 10 mg/kg, route oral. The following applies: read-out: Drug uptake. In outline: as §2
Data set [18] in a line: Ratio of drug level brain to plasma in Sprague-Dawley rat at 10 mg/kg, po after 1 hr. The class given is ADME, organism-based. The arrangement: dose 10 mg/kg, route oral. The conditions noted are these: read-out: BPR. The method, boiled down: as §2
Data set [19] in a line: Plasma concentration in Sprague-Dawley rat at 10 mg/kg, po after 1 hr. The format is ADME, organism-based. The arrangement: dose 10 mg/kg, route oral. In outline: as §2
Data set [20] in a line: Plasma concentration in Wistar rat at 10 mg/kg, po after 1 hr. The format is ADME, organism-based. On the set-up: dose 10 mg/kg, route oral. The method, boiled down:
as §2

Data set [21] is described as follows: Ratio of drug level brain to plasma in Wistar rat at 10 mg/kg, po after 1 hr. The format is ADME, organism-based. On the set-up: dose 10 mg/kg, route oral. The conditions noted are these: read-out: BPR. The method, boiled down:
as §2

Data set [22] can be described thus: Drug level in Wistar rat brain at 10 mg/kg, po after 1 hr. The class given is ADME, organism-based. The following applies: read-out: Drug uptake. The arrangement: dose 10 mg/kg, route oral. In outline: as §2

Sequence of cGMP-dependent 3',5'-cyclic phosphodiesterase (O00408 whole entry): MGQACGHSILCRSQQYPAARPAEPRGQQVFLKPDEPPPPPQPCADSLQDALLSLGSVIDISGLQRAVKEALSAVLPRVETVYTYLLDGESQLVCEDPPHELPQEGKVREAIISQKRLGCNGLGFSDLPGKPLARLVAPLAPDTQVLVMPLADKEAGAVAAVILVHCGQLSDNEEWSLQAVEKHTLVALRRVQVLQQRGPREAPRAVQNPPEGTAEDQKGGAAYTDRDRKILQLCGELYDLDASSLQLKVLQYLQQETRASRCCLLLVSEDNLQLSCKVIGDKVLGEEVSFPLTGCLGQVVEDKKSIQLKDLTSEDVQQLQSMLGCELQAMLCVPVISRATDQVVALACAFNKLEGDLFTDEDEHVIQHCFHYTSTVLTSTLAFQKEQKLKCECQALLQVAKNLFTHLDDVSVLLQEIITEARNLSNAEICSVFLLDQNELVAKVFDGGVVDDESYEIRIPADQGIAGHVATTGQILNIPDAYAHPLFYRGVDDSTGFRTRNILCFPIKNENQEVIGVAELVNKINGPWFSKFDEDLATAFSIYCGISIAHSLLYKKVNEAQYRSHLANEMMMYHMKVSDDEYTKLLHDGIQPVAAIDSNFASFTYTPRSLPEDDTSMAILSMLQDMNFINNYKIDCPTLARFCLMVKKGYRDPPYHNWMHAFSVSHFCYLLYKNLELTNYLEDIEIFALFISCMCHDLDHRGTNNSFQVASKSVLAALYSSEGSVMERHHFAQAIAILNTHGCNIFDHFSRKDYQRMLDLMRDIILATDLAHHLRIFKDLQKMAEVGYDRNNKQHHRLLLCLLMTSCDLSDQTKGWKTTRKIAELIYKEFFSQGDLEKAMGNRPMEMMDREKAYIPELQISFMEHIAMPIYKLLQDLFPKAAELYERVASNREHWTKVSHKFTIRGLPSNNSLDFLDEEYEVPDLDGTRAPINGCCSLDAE
Sequence of cGMP-inhibited 3',5'-cyclic phosphodiesterase 3B (Q13370 whole entry): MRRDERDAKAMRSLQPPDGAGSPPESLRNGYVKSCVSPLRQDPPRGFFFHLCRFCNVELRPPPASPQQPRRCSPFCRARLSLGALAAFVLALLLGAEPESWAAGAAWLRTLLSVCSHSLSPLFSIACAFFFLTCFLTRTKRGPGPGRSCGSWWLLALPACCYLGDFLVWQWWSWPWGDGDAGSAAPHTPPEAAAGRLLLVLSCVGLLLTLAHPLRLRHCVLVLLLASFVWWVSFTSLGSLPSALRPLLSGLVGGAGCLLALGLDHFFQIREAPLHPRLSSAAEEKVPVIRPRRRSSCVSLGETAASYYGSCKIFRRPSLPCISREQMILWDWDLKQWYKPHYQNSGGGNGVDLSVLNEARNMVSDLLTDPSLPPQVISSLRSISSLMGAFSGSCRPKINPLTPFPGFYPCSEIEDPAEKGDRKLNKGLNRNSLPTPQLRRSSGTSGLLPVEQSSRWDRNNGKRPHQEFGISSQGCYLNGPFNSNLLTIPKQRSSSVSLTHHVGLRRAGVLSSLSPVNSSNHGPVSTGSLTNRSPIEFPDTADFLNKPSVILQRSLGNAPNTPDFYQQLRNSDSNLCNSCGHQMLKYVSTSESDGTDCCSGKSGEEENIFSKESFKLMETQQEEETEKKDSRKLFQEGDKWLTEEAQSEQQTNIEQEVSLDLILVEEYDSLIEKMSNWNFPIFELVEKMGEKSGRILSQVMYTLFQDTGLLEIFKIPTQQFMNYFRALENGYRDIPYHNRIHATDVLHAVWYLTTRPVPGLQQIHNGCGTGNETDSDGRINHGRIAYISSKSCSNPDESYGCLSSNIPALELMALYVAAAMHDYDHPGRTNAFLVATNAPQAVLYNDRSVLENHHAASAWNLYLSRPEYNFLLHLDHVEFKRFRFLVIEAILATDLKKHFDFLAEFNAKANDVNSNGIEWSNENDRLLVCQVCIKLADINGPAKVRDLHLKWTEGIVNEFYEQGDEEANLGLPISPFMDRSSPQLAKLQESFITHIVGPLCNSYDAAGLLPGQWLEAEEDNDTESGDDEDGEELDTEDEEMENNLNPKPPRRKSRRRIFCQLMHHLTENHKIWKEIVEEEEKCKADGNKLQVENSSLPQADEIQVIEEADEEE
Sequence of 3',5'-cyclic-AMP phosphodiesterase 4A (P27815 whole entry): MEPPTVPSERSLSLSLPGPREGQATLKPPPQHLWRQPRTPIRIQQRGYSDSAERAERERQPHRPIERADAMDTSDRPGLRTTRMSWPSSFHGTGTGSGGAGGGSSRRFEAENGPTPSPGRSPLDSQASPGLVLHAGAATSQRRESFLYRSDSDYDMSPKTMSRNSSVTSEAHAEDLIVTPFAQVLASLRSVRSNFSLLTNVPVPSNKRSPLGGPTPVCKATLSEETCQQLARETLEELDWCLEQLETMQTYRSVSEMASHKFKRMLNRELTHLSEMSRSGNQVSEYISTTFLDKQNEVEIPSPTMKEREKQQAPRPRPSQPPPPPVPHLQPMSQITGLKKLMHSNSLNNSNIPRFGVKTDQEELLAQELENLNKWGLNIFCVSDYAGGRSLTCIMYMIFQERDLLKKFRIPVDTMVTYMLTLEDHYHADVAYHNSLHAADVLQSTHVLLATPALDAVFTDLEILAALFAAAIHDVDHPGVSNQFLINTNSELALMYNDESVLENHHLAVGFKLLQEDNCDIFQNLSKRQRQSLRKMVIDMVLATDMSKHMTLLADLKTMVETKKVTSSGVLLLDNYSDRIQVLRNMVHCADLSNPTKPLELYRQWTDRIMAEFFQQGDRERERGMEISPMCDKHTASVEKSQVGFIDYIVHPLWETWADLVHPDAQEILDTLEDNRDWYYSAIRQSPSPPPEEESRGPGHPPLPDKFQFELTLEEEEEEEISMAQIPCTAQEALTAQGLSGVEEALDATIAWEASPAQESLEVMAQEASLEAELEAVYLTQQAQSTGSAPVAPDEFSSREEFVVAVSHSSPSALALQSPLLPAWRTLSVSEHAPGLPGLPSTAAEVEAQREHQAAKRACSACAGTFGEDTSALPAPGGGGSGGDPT
Sequence of High affinity 3',5'-cyclic-AMP phosphodiesterase 7A (Q13946 whole entry): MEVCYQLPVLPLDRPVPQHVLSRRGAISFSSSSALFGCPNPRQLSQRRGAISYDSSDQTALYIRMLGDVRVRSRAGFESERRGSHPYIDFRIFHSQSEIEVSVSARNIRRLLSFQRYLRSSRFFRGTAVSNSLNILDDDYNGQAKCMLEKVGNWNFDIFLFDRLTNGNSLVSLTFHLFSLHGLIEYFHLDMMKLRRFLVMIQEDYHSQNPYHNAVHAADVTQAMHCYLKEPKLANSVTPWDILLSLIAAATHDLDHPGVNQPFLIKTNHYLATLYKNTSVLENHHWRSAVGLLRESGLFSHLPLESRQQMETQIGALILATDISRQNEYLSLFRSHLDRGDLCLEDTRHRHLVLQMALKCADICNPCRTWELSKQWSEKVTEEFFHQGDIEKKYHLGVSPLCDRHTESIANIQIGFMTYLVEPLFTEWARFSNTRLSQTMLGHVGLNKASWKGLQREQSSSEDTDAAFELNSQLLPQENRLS
Sequence of Dual 3',5'-cyclic-AMP and -GMP phosphodiesterase 11A (Q9HCR9 whole entry): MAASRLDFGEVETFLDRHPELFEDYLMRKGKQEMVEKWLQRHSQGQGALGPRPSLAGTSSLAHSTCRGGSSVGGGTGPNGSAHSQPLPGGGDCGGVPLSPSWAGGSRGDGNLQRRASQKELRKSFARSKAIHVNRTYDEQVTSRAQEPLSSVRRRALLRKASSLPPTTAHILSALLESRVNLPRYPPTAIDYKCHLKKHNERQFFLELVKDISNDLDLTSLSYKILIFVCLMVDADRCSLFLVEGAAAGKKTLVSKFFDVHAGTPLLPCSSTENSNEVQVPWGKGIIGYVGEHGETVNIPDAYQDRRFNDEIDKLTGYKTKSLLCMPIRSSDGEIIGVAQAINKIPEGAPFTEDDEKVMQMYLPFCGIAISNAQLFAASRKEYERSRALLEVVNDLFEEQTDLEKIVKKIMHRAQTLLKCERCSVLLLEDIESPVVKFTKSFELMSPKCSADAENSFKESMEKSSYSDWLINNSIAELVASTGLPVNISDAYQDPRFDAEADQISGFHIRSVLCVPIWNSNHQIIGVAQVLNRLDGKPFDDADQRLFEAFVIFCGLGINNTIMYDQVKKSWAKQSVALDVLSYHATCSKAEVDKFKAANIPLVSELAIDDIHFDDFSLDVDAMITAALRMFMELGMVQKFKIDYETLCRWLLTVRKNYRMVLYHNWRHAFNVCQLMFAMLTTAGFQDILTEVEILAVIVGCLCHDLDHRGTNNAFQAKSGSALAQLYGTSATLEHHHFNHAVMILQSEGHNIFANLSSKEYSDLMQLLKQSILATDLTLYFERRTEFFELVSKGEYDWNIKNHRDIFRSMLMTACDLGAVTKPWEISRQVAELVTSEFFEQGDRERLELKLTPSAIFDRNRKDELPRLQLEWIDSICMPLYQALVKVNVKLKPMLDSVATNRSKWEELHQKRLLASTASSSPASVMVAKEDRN
Sequence of High affinity cGMP-specific 3',5'-cyclic phosphodiesterase 9A (O76083 whole entry): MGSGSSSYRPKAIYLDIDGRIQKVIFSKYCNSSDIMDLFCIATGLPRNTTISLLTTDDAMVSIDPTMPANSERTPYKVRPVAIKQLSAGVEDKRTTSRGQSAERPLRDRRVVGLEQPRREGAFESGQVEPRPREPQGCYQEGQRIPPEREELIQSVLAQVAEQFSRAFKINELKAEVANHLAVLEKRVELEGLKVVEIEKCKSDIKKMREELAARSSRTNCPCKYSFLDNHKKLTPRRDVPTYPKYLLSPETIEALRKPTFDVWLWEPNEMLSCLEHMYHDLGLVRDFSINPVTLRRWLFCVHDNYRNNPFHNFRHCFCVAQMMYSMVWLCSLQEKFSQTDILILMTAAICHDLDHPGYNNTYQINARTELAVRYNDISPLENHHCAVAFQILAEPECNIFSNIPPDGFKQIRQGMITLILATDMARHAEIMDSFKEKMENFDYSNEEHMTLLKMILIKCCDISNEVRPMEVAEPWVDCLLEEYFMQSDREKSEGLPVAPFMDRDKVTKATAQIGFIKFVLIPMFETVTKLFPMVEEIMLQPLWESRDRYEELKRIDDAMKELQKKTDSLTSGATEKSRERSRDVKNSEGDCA

For orientation: IC50 means the concentration needed to halve the response being measured. On to `Cc1nc2ccc(C(=O)NCCc3ccccc3)cc2n2c(-c3ccccc3Cl)nnc12`, for which the IC50 in data set [1] amounted to 1.7 nM.
On the same count and under the same terms, in the case of `Cc1nc2ccc(CN3CCN(C)CC3)cc2n2c(-c3ccccc3Cl)nnc12` it was 7.1 nM.
Turning to `Cc1nc2ccc(C(=O)NCc3ccccc3)cc2n2c(-c3ccccc3Cl)nnc12`, in data set [1], the IC50 is 0.38 nM. Also, the Ratio IC50 in [2] is 32.
Turning to `CCNC(=O)c1ccc2nc(C)c3nnc(-c4cccnc4OC)n3c2c1`, the IC50 in data set [1] was 28 nM.
Turning to `CCNC(=O)c1ccc2nc(C)c3nnc(-c4ccccc4OC)n3c2c1`, the IC50 in data set [1] is 5.9 nM.
As for `Cc1nc2ccc(CN3CCOCC3)cc2n2c(-c3ccccc3Cl)nnc12`, the IC50 in data set [3] is over 10000 nM; in data set [4] it was 7760 nM; in data set [1], 2.8 nM; in data set [5], over 10000 nM; in [8], over 10000 nM; in data set [9], over 10000 nM. The IC50 was 1910 nM in data set [10], over 10000 nM in data set [11], 4900 nM in data set [13] and 2280 nM at Phosphodiesterase 6. For the same compound, the Drug uptake result in the data set with Striatum, in the data set on Hippocampus and in the data set with Cortex was “Active” each time. For the same compound, the concentration at 1 h in data set [6] is 299 ng/mL; in data set [7], 189 ng/g. Moreover, in data set [12], the Kp at 1 h worked out at 0.62.
Turning to `Cc1nc2ccc(CN3CCC(O)CC3)cc2n2c(-c3ccccc3Cl)nnc12`, in data set [1], the IC50 came out at 9.7 nM.
Still for that read-out and setting: the figure for `CCOC(=O)c1ccc2nc(C)c3nnc(-c4ccccc4Cl)n3c2c1` is 4.4 nM.
Consider `CCNC(=O)c1ccc2nc(C)c3nnc(-c4cnccc4C)n3c2c1`, for which the concentration at 1 h in [6] was 2800 ng/mL; in [7], 98 ng/g. Further, the Kp at 1 h in data set [12] turned out to be 0.036.
As to `Cc1nc2ccc(CN3CCCC(CO)C3)cc2n2c(-c3ccccc3Cl)nnc12` (centres undefined), the Kp at 1 h in [14] worked out at 0.18. Further, the concentration at 1 h stood at 569 ng/mL in data set [15] and 99 ng/g in data set [16].
With `CCNCc1ccc2nc(C)c3nnc(-c4ccccc4Cl)n3c2c1`, the concentration at 1 h in [6] is 845 ng/mL; in data set [7], 628 ng/g. For the same compound, the Kp at 1 h in [12] worked out at 0.73.
Turning to `Cc1nc2ccc(C(=O)NCCN3CCCC3)cc2n2c(-c3ccccc3Cl)nnc12`, the IC50 in data set [1] came to 2.2 nM. Besides, the Kp at 1 h in data set [14] was 0.14. Moreover, the concentration at 1 h in data set [15] came out at 1070 ng/mL; in data set [16], 143 ng/g.
In the case of `Cc1nc2ccc(C(=O)N(C)Cc3ccccc3)cc2n2c(-c3ccccc3Cl)nnc12`, the IC50 in data set [1] amounted to 19 nM.
Take `CCNC(=O)c1ccc2nc(C)c3nnc(-c4cncc(OC)c4)n3c2c1`: the results for the concentration at 1 h in [17] and in [19] were 16 ng/g and 467 ng/mL, respectively. In addition, the Kp at 1 h in data set [18] was found to be 0.034.
On to `CCNC(=O)c1ccc2nc(C)c3nnc(-c4ccccn4)n3c2c1`, for which the IC50 in data set [1] is 263 nM.
Regarding `Cc1nc2ccc(C(=O)NCCN3CCOCC3)cc2n2c(-c3ccccc3Cl)nnc12`, the Kp at 1 h in data set [14] stood at 0.034. Also, the concentration at 1 h worked out at 2540 ng/mL in data set [15] and 88 ng/g in data set [16].
For `CCNC(=O)c1ccc2nc(C)c3nnc(-c4ccccc4F)n3c2c1`, in data set [1], the IC50 stood at 2.8 nM.
As for `CCNC(=O)c1ccc2nc(C)c3nnc(-c4ccccc4Cl)n3c2c1`, the figures for the concentration at 1 h in data set [20] and in data set [22] were 1880 ng/mL and 185 ng/g, respectively. In data set [21], the Kp at 1 h was found to be 0.11.
